Experimental data: ChEMBL document CHEMBL5712922, “Synergistic effects of type I PRMT and PARP inhibitors against non-small cell lung cancer cells” (Clin Epigenetics, 2021)
Residues, ends and D or L forms follow the SMILES beside them.

What was measured:
A549 [1] = assay: Antiproliferative against human A549 cells assessed as viable cells pretreated with MS023 for 24 hrs followed by compound addition at 10 uM measured after for 24 hrs relative to control; details: A549, 24 h, read-out: Activity
A549 [2] = assay: Synergistic antiproliferative activity against human A549 cells pretreated with MS023 for 24 hrs followed by compound addition at 10 uM measured after for 24 hrs relative to control; assay type: functional
In short: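 A549 seeded 20K/well; next day 16.5 μM MS023 or DMSO for 24 h, then 181 epigenetic library drugs at 10 μM for 24 h. Viability by Viacount flow cytometry after trypsinization; heat-killed well as total death control. Synergy Index = (monotherapy viability × MS023 viability effect)/combination viability; also synergy percentage (1 − 1/SI)×100.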

SMILES: CC(C)C[C@H](NC(=O)[C@H](Cc1ccccc1)NC(=O)[C@H](CCC(N)=O)NC(=O)[C@H](Cc1ccc(O)cc1)NC(=O)[C@H](C)NC(=O)CNC(=O)[C@H](CCCCN)NC(=O)[C@H](Cc1c[nH]c2ccccc12)NC(=O)[C@@H](NC(=O)[C@H](Cc1c[nH]c2ccccc12)NC(=O)[C@H](CCCCN)NC(=O)CNC(=O)[C@H](CC(N)=O)NC(=O)[C@H](CCC(=O)O)NC(=O)[C@H](Cc1c[nH]c2ccccc12)NC(=O)[C@@H](NC(=O)[C@H](Cc1c[nH]c2ccccc12)NC(=O)[C@H](CO)NC(=O)CNC(=O)[C@@H]1CCCN1C(=O)[C@H](Cc1c[nH]c2ccccc12)NC(=O)[C@H](CCC(N)=O)NC(=O)[C@H](Cc1ccccc1)NC(=O)CNC(=O)[C@@H](N)Cc1cnc[nH]1)[C@@H](C)O)[C@@H](C)O)C(=O)N[C@@H](CCCCN)C(=O)NCC(=O)NCC(=O)NCC(=O)NCC(=O)N[C@@H](CO)C(=O)N[C@@H](CCCNC(=N)N)C(=O)N[C@@H](CCCNC(=N)N)C(=O)N[C@@H](CCCNC(=N)N)C(=O)N[C@@H](CCCNC(=N)N)C(=O)N[C@@H](CCCNC(=N)N)C(=O)N[C@@H](CCCNC(=N)N)C(=O)N[C@@H](CCCNC(=N)N)C(=O)N[C@@H](CCCNC(=N)N)C(=O)N[C@@H](CCCNC(=N)N)C(=O)O (H-HGFQWPGSWTWENGKWTWKGAYQFLKGGGGSRRRRRRRRR-OH)
- viability at 10 µM (A549 [1]): 54.2%

SMILES: N#CC[C@H](C1CCCC1)n1cc(-c2ncnc3[nH]ccc23)cn1 [RUXOLITINIB]
- viability at 10 µM (A549 [1]): 54.2%

SMILES: N[C@@H]1CCCN(c2c(/C=C3\SC(=O)NC3=O)cccc2-c2ccccc2)C1
- viability at 10 µM (A549 [1]): 54.2%

SMILES: O=C(Nc1ccc(-c2ccnc(Nc3ccc(N4CCOCC4)cc3)n2)cc1)[C@@H]1CCCN1
- viability at 10 µM (A549 [1]): 54.2%

SMILES: O=C(c1cc(Cc2n[nH]c(=O)c3ccccc23)ccc1F)N1CCN(C(=O)C2CC2)CC1 [OLAPARIB]
- Activity (A549 [2]): 48%
- viability at 10 µM (A549 [1]): 54.2%

SMILES: O=C1NC(=O)/C(=C/c2cccc(C(F)(F)F)c2)S1
- viability at 10 µM (A549 [1]): 54.2%

SMILES: CC1=NN(c2ccc(C(=O)O)cc2)C(=O)/C1=C/c1ccc(-c2cc(C)c(C)cc2[N+](=O)[O-])o1
- viability at 10 µM (A549 [1]): 54.2%

SMILES: CCCC(CCC)C(=O)O [VALPROIC ACID]
- viability at 10 µM (A549 [1]): 54.2%
